Calls of active or inactive are those of the source. The calls are words filed in the database; no cut-off is given here.
What was measured:
[1] = target: T1, Natriuretic peptides A (Rattus norvegicus) (UniProt P01161); assay: Compound was administered subcutaneously to spontaneously hypertensive rats (SHR) and evaluated for the ability to potentiate atrial natriuretic factor (ANF)
T1 sequence (whole entry): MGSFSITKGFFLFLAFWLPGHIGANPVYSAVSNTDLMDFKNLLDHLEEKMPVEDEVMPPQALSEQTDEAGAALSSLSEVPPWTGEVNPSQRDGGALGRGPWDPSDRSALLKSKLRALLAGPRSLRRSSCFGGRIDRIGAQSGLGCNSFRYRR
Procedure, shortened: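 Conscious SHR given 30 mg/kg s.c. 30 min before an i.v. challenge of 30 μg/kg ANF 103–125; mean arterial pressure followed, with vehicle-treated controls. Value is the maximum increase in hypotensive response to ANF over the control group.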

[2] = target: T1, Natriuretic peptides A (Rattus norvegicus); conditions: Cardiac atrium
[3] = target: T2, Neprilysin (Oryctolagus cuniculus, UniProt P08049); assay: Compound was evaluated for the ability to inhibit neutral endopeptidase purified from rabbit kidney
T2 sequence (P08049 whole entry): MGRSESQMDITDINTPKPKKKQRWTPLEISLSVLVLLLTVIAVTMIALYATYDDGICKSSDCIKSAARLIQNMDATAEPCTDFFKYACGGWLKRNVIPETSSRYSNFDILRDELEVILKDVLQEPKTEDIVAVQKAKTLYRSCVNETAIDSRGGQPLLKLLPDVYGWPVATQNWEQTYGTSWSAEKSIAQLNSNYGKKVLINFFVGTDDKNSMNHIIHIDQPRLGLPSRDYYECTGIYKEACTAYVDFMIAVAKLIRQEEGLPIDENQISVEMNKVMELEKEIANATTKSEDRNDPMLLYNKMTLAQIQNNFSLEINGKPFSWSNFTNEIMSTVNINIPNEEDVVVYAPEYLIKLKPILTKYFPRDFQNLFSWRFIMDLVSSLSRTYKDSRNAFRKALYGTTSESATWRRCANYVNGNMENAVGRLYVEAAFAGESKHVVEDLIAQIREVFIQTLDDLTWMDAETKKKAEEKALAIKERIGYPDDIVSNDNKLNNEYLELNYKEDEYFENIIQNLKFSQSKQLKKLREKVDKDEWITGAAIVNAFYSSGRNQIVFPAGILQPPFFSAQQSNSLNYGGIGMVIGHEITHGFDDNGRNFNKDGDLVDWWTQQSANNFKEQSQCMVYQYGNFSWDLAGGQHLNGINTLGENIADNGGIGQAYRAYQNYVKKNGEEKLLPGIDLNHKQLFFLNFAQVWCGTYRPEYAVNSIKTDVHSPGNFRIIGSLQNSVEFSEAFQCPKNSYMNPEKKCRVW
Procedure, shortened: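 Enzyme: purified rabbit kidney neutral endopeptidase (NEP).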

[4] = target: T3, Angiotensin-converting enzyme (Rattus norvegicus, UniProt P47820); assay: Compound was evaluated for the ability to inhibit Angiotensin I converting enzyme in rat
T3 sequence (P47820 whole entry): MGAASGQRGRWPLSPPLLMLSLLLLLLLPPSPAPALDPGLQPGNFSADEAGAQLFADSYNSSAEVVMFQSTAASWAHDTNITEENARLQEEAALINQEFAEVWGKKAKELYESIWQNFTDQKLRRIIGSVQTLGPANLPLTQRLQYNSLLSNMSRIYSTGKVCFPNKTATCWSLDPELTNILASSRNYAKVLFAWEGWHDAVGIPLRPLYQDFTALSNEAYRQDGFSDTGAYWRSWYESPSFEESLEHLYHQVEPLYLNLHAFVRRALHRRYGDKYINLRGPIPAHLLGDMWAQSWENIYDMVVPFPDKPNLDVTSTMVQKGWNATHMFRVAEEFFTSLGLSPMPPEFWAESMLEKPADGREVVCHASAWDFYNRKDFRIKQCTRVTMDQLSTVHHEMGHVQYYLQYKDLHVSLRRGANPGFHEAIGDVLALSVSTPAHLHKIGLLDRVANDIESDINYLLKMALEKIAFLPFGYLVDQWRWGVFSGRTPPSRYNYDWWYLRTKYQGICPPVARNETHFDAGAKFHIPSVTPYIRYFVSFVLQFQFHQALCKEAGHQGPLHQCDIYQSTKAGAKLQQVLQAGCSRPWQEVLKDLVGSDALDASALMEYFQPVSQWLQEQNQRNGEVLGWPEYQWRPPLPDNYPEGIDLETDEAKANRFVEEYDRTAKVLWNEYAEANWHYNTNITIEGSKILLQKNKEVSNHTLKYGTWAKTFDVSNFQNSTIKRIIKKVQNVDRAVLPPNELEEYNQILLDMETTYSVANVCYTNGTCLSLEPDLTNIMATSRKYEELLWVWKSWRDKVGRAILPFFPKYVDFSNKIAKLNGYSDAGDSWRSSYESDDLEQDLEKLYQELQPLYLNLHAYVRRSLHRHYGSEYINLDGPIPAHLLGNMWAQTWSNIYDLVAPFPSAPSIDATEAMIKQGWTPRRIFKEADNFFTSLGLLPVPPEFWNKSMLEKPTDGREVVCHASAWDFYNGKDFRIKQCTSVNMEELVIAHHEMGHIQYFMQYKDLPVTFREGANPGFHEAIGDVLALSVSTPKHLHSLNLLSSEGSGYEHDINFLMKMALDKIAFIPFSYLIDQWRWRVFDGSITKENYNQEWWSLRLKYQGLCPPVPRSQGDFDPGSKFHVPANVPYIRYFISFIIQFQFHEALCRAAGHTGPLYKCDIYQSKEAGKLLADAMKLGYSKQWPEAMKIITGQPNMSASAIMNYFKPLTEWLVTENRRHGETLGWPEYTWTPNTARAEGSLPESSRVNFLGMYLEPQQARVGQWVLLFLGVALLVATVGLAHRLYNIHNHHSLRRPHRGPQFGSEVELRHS

`O=C(O)[C@H](CCc1ccccc1)N[C@@H](Cc1ccccc1)C(=O)NC[C@H](O)C(=O)O` (stereo in doubt; 6d) [listing 1 of 2 here] showed a Delta blood pressure [1] of 25 mmHg.

In the case of `O=C(O)[C@H](CO)NC(=O)[C@H](Cc1ccccc1)N[C@@H](CCc1ccccc1)C(=O)O`, the Delta blood pressure [2] is reported as “inactive”, the IC50 [3] is reported as 393 nM and the IC50 [4] is reported as 320 nM.

In the case of `O=C(O)[C@H](CCc1ccccc1)N[C@@H](Cc1ccccc1)C(=O)NC[C@H](O)C(=O)O` (stereo in doubt; 6e) [listing 1 of 2 here], the IC50 [3] is reported as 15 nM and the IC50 [4] is reported as > 1000 nM.

`O=C(O)[C@H](O)CNC(=O)[C@H](Cc1ccccc1)N[C@@H](CCc1ccccc1)C(=O)O` showed a Delta blood pressure [1] of 28 mmHg, an IC50 [3] of 21 nM and an IC50 [4] of 640 nM.

With `O=C(O)CCNC(=O)[C@H](Cc1ccccc1)N[C@@H](CCc1ccccc1)C(=O)O` the Delta blood pressure [1] was 17 mmHg, the IC50 [3] was 16 nM and the IC50 [4] was > 1000 nM.

In the case of `O=C(O)[C@H](CCc1ccccc1)N[C@@H](Cc1ccccc1)C(=O)NC[C@H](O)C(=O)O` (stereo in doubt; 6d) [listing 2 of 2 here], the IC50 [3] is reported as 11 nM and the IC50 [4] is reported as > 1000 nM.

Compound `O=C(O)[C@H](CCc1ccccc1)N[C@@H](Cc1ccccc1)C(=O)NC[C@H](O)C(=O)O` (stereo in doubt; 6e) [listing 2 of 2 here] has a Delta blood pressure [1] of 35 mmHg.

`O=C(O)[C@H](Cc1ccccc1)N[C@@H](Cc1ccccc1)C(=O)NC[C@H](O)C(=O)O` was tested, and the Delta blood pressure [1] was 17 mmHg, the IC50 [3] was 11 nM and the IC50 [4] was > 1000 nM.

With `O=C(O)CCNC(=O)[C@H](Cc1ccccc1)N[C@@H](Cc1ccccc1)C(=O)O` the Delta blood pressure [1] was 20 mmHg, the IC50 [3] was 20 nM and the IC50 [4] was > 1000 nM.

Source: ChEMBL document CHEMBL1124671, “Carboxyalkyl dipeptides with atrial natriuretic factor potentiating and antihypertensive activity” (J Med Chem, 1989)
